Reference: ChEMBL document CHEMBL4118021, “Studies of TAK1-centered polypharmacology with novel covalent TAK1 inhibitors” (Bioorg Med Chem, 2017)
Activity calls are given as the source filed them. No cut-off for these calls is given here.

Columns and labels:
[1] = system: NCI-H358; assay: Antiproliferative activity against human NCI-H358 cells harboring KRAS G12C mutant at; assay type: functional, cell-based
[2] = system: NCI-H23; assay: Antiproliferative activity against human NCI-H23 cells harboring KRAS G12C mutant at; assay type: functional, cell-based
[3] = Increase in secretion of basic-FGF in TNFalpha activated RA patient-derived synovial fibroblasts at 0.6 to 3 uM preincubated for 3 hrs followed by TNFalpha stimulation measured after 18 hrs by sandwich immunoassay; details: human
In short: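 Primary RA patient synovial fibroblasts (donor RA2159) were seeded at 1000 cells/well, grown about 24 h, then starved overnight and again about 4 h in basal medium with 0.1% BSA. Cells were pre-incubated 3 h with inhibitor (0.6 or 3 μM) or DMSO, then stimulated 18 h with 10 ng/mL TNFα. Paired wells were pooled, in biological duplicate. Pooled supernatants were diluted 1:3 and read on Luminex bead sandwich immunoassays, with mock-medium background and spiked-ligand controls.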

[4] = system: MOLM-14; assay: Antiproliferative activity against human MOLM14 cells harboring FLT3-ITD mutant at […] to […] nM after 72 hrs by CellTiter-Glo assay; assay type: functional, cell-based
[5] = target: T1, Mitogen-activated protein kinase kinase kinase 7 (Homo sapiens) (UniProt O43318); assay: Inhibition of TAK1 in RA patient-derived synovial fibroblasts assessed as inhibition of poly(I:C)-induced cytokine secretion at 3 uM preincubated for 3 hrs followed by poly(I:C) stimulation measured after 18 hrs by sandwich immunoassay
T1 sequence (whole entry): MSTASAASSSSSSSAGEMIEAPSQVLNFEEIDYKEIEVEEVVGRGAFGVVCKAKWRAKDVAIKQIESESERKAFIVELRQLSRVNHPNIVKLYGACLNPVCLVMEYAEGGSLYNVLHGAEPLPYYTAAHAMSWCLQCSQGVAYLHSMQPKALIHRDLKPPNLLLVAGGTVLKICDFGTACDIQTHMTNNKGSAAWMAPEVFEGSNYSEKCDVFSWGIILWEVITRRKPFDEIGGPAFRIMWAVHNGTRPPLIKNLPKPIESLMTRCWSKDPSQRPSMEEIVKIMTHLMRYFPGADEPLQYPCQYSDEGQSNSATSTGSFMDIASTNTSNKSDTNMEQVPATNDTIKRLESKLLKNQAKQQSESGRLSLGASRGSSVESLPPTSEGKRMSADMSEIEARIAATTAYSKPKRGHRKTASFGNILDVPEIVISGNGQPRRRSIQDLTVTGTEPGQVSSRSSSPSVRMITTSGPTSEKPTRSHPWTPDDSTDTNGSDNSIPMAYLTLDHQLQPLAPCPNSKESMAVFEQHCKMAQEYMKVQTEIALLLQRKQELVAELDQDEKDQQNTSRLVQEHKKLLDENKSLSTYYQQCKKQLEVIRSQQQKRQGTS
In short: (§1)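 Primary RA synovial fibroblasts (donor RA2159) seeded 1000 cells/well and grown ~24 h at 37 °C, 5% CO2. Starved overnight in basal medium, then ~4 h in basal medium with 0.1% BSA. Two adjacent wells pooled per replicate, in biological duplicate. Supernatants diluted 1:3 and run on Luminex 27-plex/21-plex sandwich immunoassays for 48 analytes, with spiked-ligand and mock-supernatant background controls.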

[6] = target: T2, Mitogen-activated protein kinase kinase kinase 7 (Homo sapiens, UniProt O43318); assay: Inhibition of TAK1 (unknown origin) by LanthaScreen assay
T2 sequence (O43318 whole entry): T1 sequence (whole entry)

[7] = system: SW-620; assay: Antiproliferative activity against human SW620 cells harboring KRAS G12V mutant after 72 hrs by CellTiter-Glo assay; assay type: functional, cell-based; details: SW-620, 72 h
[8] = target: T1, Mitogen-activated protein kinase kinase kinase 7 (Homo sapiens); assay: Inhibition of TAK1 in RA patient-derived synovial fibroblasts assessed as inhibition of IL-1alpha-induced cytokine secretion at 3 uM preincubated for 3 hrs followed by IL-1alpha stimulation measured after 18 hrs by sandwich immunoassay; in short: as §1
[9] = system: BaF3; assay: Antiproliferative activity against mouse BA/F3 cells harboring KRAS G12D mutant after 72 hrs by CellTiter-Glo assay; assay type: functional, cell-based; details: BaF3, 72 h
[10] = system: SK-CO-1; assay: Antiproliferative activity against human SKCO1 cells harboring KRAS G12V mutant after 72 hrs by CellTiter-Glo assay; assay type: functional, cell-based; details: SK-CO-1, 72 h
[11] = target: T1, Mitogen-activated protein kinase kinase kinase 7 (Homo sapiens); assay: Inhibition of biotin-labeled N-(2-(2-(2-(2-(4-(4-((4-((2-Acrylamidophenyl)amino)-5-chloropyrimidin-2-yl)amino)phenyl)piperazin-1-yl)ethoxy)ethoxy)ethoxy)ethyl)-5-((3aS,4S,6aR)-2-oxohexahydro-1H-thieno[3,4-d]imidazol-4-yl)pentanamide probe binding to TAK1 in human NCI-H358 cells at 10 uM after 6 hrs by immunoblot based competitive pull down assay; assay type: cell-based
In short: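 H358 cells given 1 or 10 μM compound for 6 h, medium removed, cells rinsed twice with cold PBS and lysed in MPER buffer. Lysates incubated overnight at 4 °C with 1 μM biotinylated covalent probe, captured on streptavidin beads, and TAK1 recovery assessed by immunoblotting with anti-TAK1 antibody.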

[12] = system: ASPC1; assay: Antiproliferative activity against human AsPC1 cells harboring KRAS G12D mutant after 72 hrs by CellTiter-Glo assay; assay type: functional, cell-based; details: ASPC1, 72 h
[13] = system: BaF3; assay: Antiproliferative activity against mouse BA/F3 cells after 72 hrs by CellTiter-Glo assay; assay type: cell-based; details: BaF3, 72 h
[14] = target: T1, Mitogen-activated protein kinase kinase kinase 7 (Homo sapiens); assay: Inhibition of TAK1 in RA patient-derived synovial fibroblasts assessed as inhibition of TNFalpha-induced cytokine secretion at 3 uM preincubated for 3 hrs followed by TNFalpha stimulation measured after 18 hrs by sandwich immunoassay; in short: as §1
[15] = Antiproliferative activity against human URMC6 cells harboring wild type KRAS after 72 hrs by CellTiter-Glo assay; assay type: functional, cell-based
[16] = system: U-937; assay: Antiproliferative activity against human U937 cells at […] to […] nM after 72 hrs by CellTiter-Glo assay; assay type: functional, cell-based
[17] = system: BaF3; assay: Antiproliferative activity against mouse BA/F3 cells harboring KRAS G12D mutant after 72 hrs in presence of IL-3 by CellTiter-Glo assay; assay type: functional, cell-based; details: BaF3, 72 h
[18] = target: Receptor-type tyrosine-protein kinase FLT3 (Homo sapiens, UniProt P36888); assay: Inhibition of FLT3 (unknown origin)
[19] = system: BaF3; assay: Antiproliferative activity against mouse BA/F3 cells harboring NRAS G12D mutant after 72 hrs in presence of IL-3 by CellTiter-Glo assay; assay type: functional, cell-based; details: BaF3, 72 h
In short: (§2)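 Ba/F3 parental or RAS-transformed cells were seeded at 1000 viable cells/well, without or with IL-3 as the line states, at 37 °C and 5% CO2. After 4 h, nine four-fold serial dilutions were added in triplicate (final 0.5–30,000 nM, 0.3% DMSO). DMSO wells served as 100% viability.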

[20] = system: BaF3; assay: Antiproliferative activity against mouse BA/F3 cells harboring NRAS G12D mutant after 72 hrs by CellTiter-Glo assay; assay type: functional, cell-based; details: BaF3, 72 h; in short: as §2
[21] = system: HEL; assay: Antiproliferative activity against human HEL cells at […] to […] nM after 72 hrs by CellTiter-Glo assay; assay type: functional, cell-based
[22] = system: NALM-6; assay: Antiproliferative activity against human NALM6 cells harboring NARS A146T mutant at […] to […] nM after 72 hrs by CellTiter-Glo assay; assay type: functional, cell-based
[23] = system: NCI-H23; assay: Antiproliferative activity against human NCI-H23 cells harboring KRAS G12C mutant after 72 hrs by CellTiter-Glo assay; assay type: functional, cell-based
In short: (§3)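 NCI-H23 or NCI-H358 cells seeded at 2000 cells/well and grown 48 h before drug. Varying doses were added and cells incubated 72 h. Viability was read as CellTiter-Glo luminescence, and growth-inhibition IC50 was calculated from dose-response curves.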

[24] = system: NCI-H358; assay: Antiproliferative activity against human NCI-H358 cells harboring KRAS G12C mutant after 72 hrs by CellTiter-Glo assay; assay type: functional, cell-based; in short: as §3
[25] = system: PANC-1; assay: Antiproliferative activity against human PANC1 cells harboring KRAS G12D mutant after 72 hrs by CellTiter-Glo assay; assay type: functional, cell-based; details: PANC-1, 72 h
[26] = Antiproliferative activity against human SW156 cells harboring wild type KRAS after 72 hrs by CellTiter-Glo assay; assay type: functional, cell-based

Chain of Receptor-type tyrosine-protein kinase FLT3 (P36888 whole entry): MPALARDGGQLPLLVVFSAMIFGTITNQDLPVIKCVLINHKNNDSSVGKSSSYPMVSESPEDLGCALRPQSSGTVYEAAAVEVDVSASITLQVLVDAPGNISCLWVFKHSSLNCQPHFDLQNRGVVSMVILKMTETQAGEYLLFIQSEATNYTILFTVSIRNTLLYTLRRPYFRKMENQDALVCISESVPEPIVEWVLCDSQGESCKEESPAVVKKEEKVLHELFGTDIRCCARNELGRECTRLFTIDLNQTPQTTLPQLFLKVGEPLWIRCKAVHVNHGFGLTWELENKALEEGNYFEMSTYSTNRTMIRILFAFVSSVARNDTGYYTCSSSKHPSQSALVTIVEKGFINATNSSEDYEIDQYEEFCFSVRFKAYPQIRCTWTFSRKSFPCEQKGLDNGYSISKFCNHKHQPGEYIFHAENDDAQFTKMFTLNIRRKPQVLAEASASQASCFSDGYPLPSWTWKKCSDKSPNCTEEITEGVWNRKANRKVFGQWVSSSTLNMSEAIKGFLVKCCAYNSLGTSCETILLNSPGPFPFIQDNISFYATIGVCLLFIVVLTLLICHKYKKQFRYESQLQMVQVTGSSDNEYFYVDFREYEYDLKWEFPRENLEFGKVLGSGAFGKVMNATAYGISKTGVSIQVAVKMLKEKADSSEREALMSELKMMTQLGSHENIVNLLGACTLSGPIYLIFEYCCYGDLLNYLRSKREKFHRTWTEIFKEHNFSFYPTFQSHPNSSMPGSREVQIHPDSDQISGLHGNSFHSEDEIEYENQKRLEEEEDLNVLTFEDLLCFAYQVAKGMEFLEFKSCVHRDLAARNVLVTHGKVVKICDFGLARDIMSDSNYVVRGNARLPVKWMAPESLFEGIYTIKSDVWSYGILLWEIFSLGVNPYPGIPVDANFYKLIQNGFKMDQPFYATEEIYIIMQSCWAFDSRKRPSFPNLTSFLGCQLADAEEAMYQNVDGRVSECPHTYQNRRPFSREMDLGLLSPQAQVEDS

Row | Structure (SMILES) | inhibition [5] | IC50 [6] [nM] | IC50 [7] [nM] | inhibition [8] | IC50 [9] [nM] | IC50 [10] [nM] | inhibition [11] | IC50 [12] [nM] | IC50 [13] [nM] | inhibition [14] | IC50 [17] [nM] | IC50 [19] [nM] | IC50 [20] [nM] | Activity [3] | Activity [4] | IC50 [15] [nM] | Activity [16] | Activity [21] | Activity [22] | Activity [23] | further results
1 | N#CC[C@H](C1CCCC1)n1cc(-c2ncnc3[nH]ccc23)cn1 | – | – | – | – | – | – | – | – | – | – | – | – | – | – | – | – | – | – | – | – | Activity [1]: Active; Activity [2]: Active
2 | CCN1CCN(Cc2ccc(NC(=O)c3ccc(C)c(Oc4ccnc5[nH]ccc45)c3)cc2C(F)(F)F)CC1 | – | – | – | – | – | – | – | – | – | – | – | – | – | Non-Toxic | – | – | – | – | – | – | –
3 | CN1CCN(c2ccc(Nc3ncc(Cl)c(Nc4ccccc4NC(=O)CCl)n3)cc2)CC1 | – | 25 | – | – | 31 | – | Active | – | 206 | – | 376 | 178 | 10 | – | Active | – | Active | inactive | inactive | Active | Activity [24]: Active

Continued, in another order:

Row | inhibition [5] | IC50 [6] [nM] | IC50 [7] [nM] | inhibition [8] | IC50 [9] [nM] | IC50 [10] [nM] | inhibition [11] | IC50 [12] [nM] | IC50 [13] [nM] | inhibition [14] | IC50 [17] [nM] | IC50 [19] [nM] | IC50 [20] [nM] | Structure (SMILES) | Activity [3] | Activity [4] | IC50 [15] [nM] | Activity [16] | Activity [21] | Activity [22] | Activity [23] | further results
4 | inactive | 1230 | 1650 | inactive | 923 | 2620 | inactive | 5020 | 2080 | inactive | 3600 | – | – | CCC(=O)Nc1ccccc1Oc1nc(Nc2cnn(CCOC)c2)ncc1Cl | – | Active | 1490 | Active | – | – | – | –
5 | Active | 5.1 | 767 | Active | 28 | 294 | Active | 1850 | 274 | Active | 93 | 61 | 10 | C=CC(=O)Nc1ccccc1Oc1nc(Nc2ccc(N3CCN(C)CC3)cc2)ncc1Cl | Toxic | Active | 524 | Active | inactive | inactive | Active | IC50 [18]: 0.63 nM; Activity [24]: Active; IC50 [25]: 1260 nM; IC50 [26]: 2880 nM
6 | inactive | – | 707 | inactive | 191 | 213 | inactive | 2700 | – | inactive | 60 | – | – | CCC(=O)Nc1ccccc1Oc1nc(Nc2ccc(N3CCN(C)CC3)cc2)ncc1Cl | – | – | 444 | – | – | – | – | IC50 [25]: 1360 nM; IC50 [26]: 3730 nM
